# Results: ChEMBL document CHEMBL1145212, “Fluorinated diaryl sulfides as serotonin transporter ligands: synthesis, structure-activity relationship study, and in vivo evaluation of fluorine-18-labeled compounds as PET imaging agents” (J Med Chem, 2005)
# Tests used:
# Rattus norvegicus [1] = species: Rattus norvegicus; assay: Regional uptake of [18F]AFA in hippocampus of rat pretreated with compound 7d; n=3; format: functional, organism-based; conditions: tested as the 18F-labelled form
# Rattus norvegicus [2] = species: Rattus norvegicus; assay: Regional uptake of [18F]-AFA in blood of rat pretreated with compound citalopram; n=3; format: functional, organism-based; conditions: tested as the 18F-labelled form
# In short: (§1)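 Male Sprague-Dawley rats, three per group, received blocker (2 mg/kg iv in saline) or saline only (controls) 10–15 min before about 20 µCi of tail-vein F-18 radioligand. Killed 60 min after tracer. Blood and brain regions weighed and gamma-counted. %ID/g was decay- and tail-corrected; mean ± SD.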
# Rattus norvegicus [3] = species: Rattus norvegicus; assay: Regional uptake of [18F]AFA in blood of rat pretreated with compound nisoxetine; n=3; format: functional, organism-based; conditions: tested as the 18F-labelled form; in short: as §1
# Rattus norvegicus [4] = species: Rattus norvegicus; assay: Regional uptake of [18F]AFA in frontal cortex of rat pretreated with compound 7d; n=3; format: functional, organism-based; conditions: tested as the 18F-labelled form
# Rattus norvegicus [5] = species: Rattus norvegicus; assay: Regional uptake of [18F]-AFA in striatum of rat pretreated with compound GBR-12935; n=3; format: functional, organism-based; conditions: tested as the 18F-labelled form; in short: as §1
# Rattus norvegicus [6] = species: Rattus norvegicus; assay: Regional uptake of [18F]AFA in thalamus of rat pretreated with compound GBR-12935; n=3; format: functional, organism-based; conditions: tested as the 18F-labelled form; in short: as §1
# Rattus norvegicus [7] = species: Rattus norvegicus; assay: Regional uptake of [18F]AFA in striatum of rat pretreated with compound citalopram; n=3; format: functional, organism-based; conditions: tested as the 18F-labelled form; in short: as §1
# Rattus norvegicus [8] = species: Rattus norvegicus; assay: Regional uptake of [18F]AFA in striatum of rat pretreated with compound nisoxetine; n=3; format: functional, organism-based; conditions: tested as the 18F-labelled form; in short: as §1
# Rattus norvegicus [9] = species: Rattus norvegicus; assay: Regional uptake of [18F]AFA in thalamus of rat pretreated with compound citalopram; n=3; format: functional, organism-based; conditions: tested as the 18F-labelled form; in short: as §1
# Rattus norvegicus [10] = species: Rattus norvegicus; assay: Regional uptake of [18F]AFA in thalamus of rat pretreated with compound nisoxetine; n=3; format: functional, organism-based; conditions: tested as the 18F-labelled form; in short: as §1
# Rattus norvegicus [11] = species: Rattus norvegicus; assay: Regional uptake of [18F]AFA in hippocampus of rat pretreated with compound GBR-12935; n=3; format: functional, organism-based; conditions: tested as the 18F-labelled form; in short: as §1
# Rattus norvegicus [12] = species: Rattus norvegicus; assay: Regional uptake of [18F]AFA in cerebellum of rat pretreated with compound citalopram; n=3; format: functional, organism-based; conditions: tested as the 18F-labelled form; in short: as §1
# Rattus norvegicus [13] = species: Rattus norvegicus; assay: Regional uptake of [18F]AFA in cerebellum of rat pretreated with compound nisoxetine; n=3; format: functional, organism-based; conditions: tested as the 18F-labelled form; in short: as §1
# Rattus norvegicus [14] = species: Rattus norvegicus; assay: Regional uptake of [18F]AFA in hypothalamus of rat pretreated with compound GBR-12935; n=3; format: functional, organism-based; conditions: tested as the 18F-labelled form; in short: as §1
# Rattus norvegicus [15] = species: Rattus norvegicus; assay: Regional uptake of [18F]AFA in hippocampus of rat pretreated with compound citalopram; n=3; format: functional, organism-based; conditions: tested as the 18F-labelled form; in short: as §1
# Rattus norvegicus [16] = species: Rattus norvegicus; assay: Regional uptake of [18F]AFA in hippocampus of rat pretreated with compound nisoxetine; n=3; format: functional, organism-based; conditions: tested as the 18F-labelled form; in short: as §1
# Rattus norvegicus [17] = species: Rattus norvegicus; assay: Regional uptake of [18F]AFA in frontal cortex of rat pretreated with compound GBR-12935; n=3; format: functional, organism-based; conditions: tested as the 18F-labelled form; in short: as §1
# Rattus norvegicus [18] = species: Rattus norvegicus; assay: Regional uptake of [18F]-AFA in hypothalamus of rat pretreated with compound nisoxetine; n=3; format: functional, organism-based; conditions: tested as the 18F-labelled form; in short: as §1
# Rattus norvegicus [19] = species: Rattus norvegicus; assay: Regional uptake of [18F]AFA in frontal cortex of rat pretreated with compound citalopram; n=3; format: functional, organism-based; conditions: tested as the 18F-labelled form; in short: as §1
# Rattus norvegicus [20] = species: Rattus norvegicus; assay: Regional uptake of [18F]AFA in frontal cortex of rat pretreated with compound nisoxetine; n=3; format: functional, organism-based; conditions: tested as the 18F-labelled form; in short: as §1
# [21] = target: Sodium-dependent serotonin transporter (Homo sapiens, UniProt P31645); assay: In vitro displacement of [3H]paroxetine from human serotonin transporter expressed in HEK293 cells; format: cell-based
# Rattus norvegicus [22] = species: Rattus norvegicus; assay: Regional uptake of [18F]AFA in hypothalamus of rat pretreated with compound 7d; n=3; format: functional, organism-based; conditions: tested as the 18F-labelled form
# Rattus norvegicus [23] = species: Rattus norvegicus; assay: Regional uptake of [18F]AFA in cerebellum of rat pretreated with compound GBR-12935; n=3; format: functional, organism-based; conditions: tested as the 18F-labelled form; in short: as §1
# Rattus norvegicus [24] = species: Rattus norvegicus; assay: Regional uptake of [18F]AFA in hypothalamus of rat pretreated with compound citalopram; n=3; format: functional, organism-based; conditions: tested as the 18F-labelled form; in short: as §1
# Rattus norvegicus [25] = species: Rattus norvegicus; assay: Regional uptake of [18F]-AFM in thalamus of rat pretreated with compound 7d; n=3; conditions: tested as the 18F-labelled form
# Sequence of Sodium-dependent serotonin transporter (P31645 whole entry): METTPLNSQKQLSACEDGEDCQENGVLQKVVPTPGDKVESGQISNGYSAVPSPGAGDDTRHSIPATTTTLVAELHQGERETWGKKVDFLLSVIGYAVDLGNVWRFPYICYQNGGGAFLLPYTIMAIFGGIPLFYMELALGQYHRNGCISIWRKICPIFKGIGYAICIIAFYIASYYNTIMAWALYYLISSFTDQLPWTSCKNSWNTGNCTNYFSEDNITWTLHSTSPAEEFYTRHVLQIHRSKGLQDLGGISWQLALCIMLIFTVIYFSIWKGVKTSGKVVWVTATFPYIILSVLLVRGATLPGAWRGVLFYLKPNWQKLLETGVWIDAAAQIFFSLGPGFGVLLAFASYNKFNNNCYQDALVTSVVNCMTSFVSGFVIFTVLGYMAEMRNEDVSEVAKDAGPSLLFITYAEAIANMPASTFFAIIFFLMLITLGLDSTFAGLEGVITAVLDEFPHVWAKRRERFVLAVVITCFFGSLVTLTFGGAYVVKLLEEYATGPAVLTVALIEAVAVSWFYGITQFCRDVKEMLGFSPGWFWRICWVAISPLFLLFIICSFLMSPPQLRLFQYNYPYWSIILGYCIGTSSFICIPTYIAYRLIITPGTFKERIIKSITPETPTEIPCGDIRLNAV
smiles,measurement,setting,value
CN(C)Cc1ccccc1Sc1ccc(CF)cc1N,Uptake,Rattus norvegicus [1],0.13 %ID/g
same,Uptake,Rattus norvegicus [2],0.12 %ID/g
same,Uptake,Rattus norvegicus [3],0.11 %ID/g
same,Uptake,Rattus norvegicus [4],0.12 %ID/g
same,Uptake,Rattus norvegicus [5],0.7 %ID/g
same,Uptake,Rattus norvegicus [6],0.74 %ID/g
same,Uptake,Rattus norvegicus [7],0.12 %ID/g
same,Uptake,Rattus norvegicus [8],0.58 %ID/g
same,Uptake,Rattus norvegicus [9],0.16 %ID/g
same,Uptake,Rattus norvegicus [10],0.65 %ID/g
same,Uptake,Rattus norvegicus [11],0.59 %ID/g
same,Uptake,Rattus norvegicus [12],0.08 %ID/g
same,Uptake,Rattus norvegicus [13],0.13 %ID/g
same,Uptake,Rattus norvegicus [14],0.87 %ID/g
same,Uptake,Rattus norvegicus [15],0.13 %ID/g
same,Uptake,Rattus norvegicus [16],0.47 %ID/g
same,Uptake,Rattus norvegicus [17],0.76 %ID/g
same,Uptake,Rattus norvegicus [18],0.73 %ID/g
same,Uptake,Rattus norvegicus [19],0.11 %ID/g
same,Uptake,Rattus norvegicus [20],0.72 %ID/g
same,Ki,[21],1.04 nM
same,Uptake,Rattus norvegicus [22],0.17 %ID/g
same,Uptake,Rattus norvegicus [23],0.13 %ID/g
same,Uptake,Rattus norvegicus [24],0.18 %ID/g
same,Uptake,Rattus norvegicus [25],0.17 %ID/g
